In brackets after ≈: the same amount, converted by molar mass. Activity calls are given as the source filed them. The rule behind the calls is not given here.
Experiments:
Plasmodium berghei [1] = assay: Antimalarial activity against drug-sensitive trophozoite stage of Plasmodium berghei infected in mouse assessed as increase in mean survival time up to 640 mg/kg, sc administered 72 hrs post infection; assay type: functional, organism-based; parameters: dose 640 mg/kg
Staphylococcus aureus [2] = assay: Antibacterial activity against drug-resistant Staphylococcus aureus S18713 assessed as growth inhibition by gradient plate test; assay type: functional
In short: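 In vitro test against a bacterial panel (S. faecalis MGH-2, S. aureus UC-76 and drug-resistant S18713, E. coli Vogel, Shigella sonnei C-10), run as a modified gradient plate procedure.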

Staphylococcus aureus [3] = assay: Antibacterial activity against Staphylococcus aureus UC-76 assessed as growth inhibition by gradient plate test; assay type: functional
In short: (§1)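 Modified gradient-plate method, in vitro. Panel: Streptococcus faecalis MGH-2, normal S. aureus UC-76, drug-resistant S. aureus S18713, E. coli Vogel, Shigella sonnei C-10.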

Enterococcus faecalis = assay: Antibacterial activity against Streptococcus faecalis MGH2 assessed as growth inhibition by gradient plate test; assay type: functional; in short: as §1
Escherichia coli = assay: Antibacterial activity against Escherichia coli Vogel assessed as growth inhibition by gradient plate test; assay type: functional; in short: as §1
Shigella sonnei = assay: Antibacterial activity against Shigella sonnei C-10 assessed as growth inhibition by gradient plate test; assay type: functional; in short: as §1
Plasmodium cynomolgi [4] = assay: Antimalarial activity against trophozoite stage of Plasmodium cynomolgi infected in rhesus monkey at 3.16 mg/kg, po; assay type: functional, organism-based; parameters: dose 3.16 mg/kg
In short: (§2)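 Rhesus monkey, one oral dose. Trophozoite-induced P. cynomolgi infection at 3.16 mg/kg; sporozoite-induced P. cynomolgi infection at 10 mg/kg.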

Plasmodium berghei [5] = assay: Antimalarial activity against trophozoite stage of Plasmodium berghei infected in mouse assessed as increase in mean survival time at 40 mg/kg, sc administered 72 hrs post infection; assay type: functional; settings: route subcutaneous
Plasmodium cynomolgi [6] = assay: Antimalarial activity against sporozoite stage of Plasmodium cynomolgi infected in rhesus monkey at 10 mg/kg; assay type: functional, organism-based; parameters: dose 10 mg/kg; in short: as §2
Plasmodium berghei [7] = assay: Antimalarial activity against drug-sensitive trophozoite stage of Plasmodium berghei infected in mouse assessed as survival over 60 days at 320 mg/kg, sc administered 72 hrs post infection; assay type: functional, organism-based; parameters: dose 320 mg/kg
Plasmodium gallinaceum [8] = assay: Antimalarial activity against sporozoite stage of Plasmodium gallinaceum infected in white leghorn cockerel assessed as survival over 30 days at 60 mg/kg, sc administered through peanut oil on day of infection; assay type: functional, organism-based; parameters: dose 60 mg/kg
Plasmodium gallinaceum [9] = assay: Antimalarial activity against sporozoite stage of Plasmodium gallinaceum infected in white leghorn cockerel assessed as increase in mean survival time at 7.5 mg/kg, sc administered through peanut oil on day of infection; assay type: functional; settings: route subcutaneous
Plasmodium gallinaceum [10] = assay: Antimalarial activity against sporozoite stage of Plasmodium gallinaceum infected in white leghorn cockerel assessed as survival over 30 days at 480 mg/kg, sc administered through peanut oil on day of infection; assay type: functional, organism-based; parameters: dose 480 mg/kg
Plasmodium gallinaceum [11] = assay: Antimalarial activity against sporozoite stage of Plasmodium gallinaceum infected in white leghorn cockerel assessed as increase in mean survival time at 3.75 mg/kg, sc administered through peanut oil on day of infection; assay type: functional; settings: route subcutaneous
Plasmodium gallinaceum [12] = assay: Antimalarial activity against sporozoite stage of Plasmodium gallinaceum infected in white leghorn cockerel assessed as survival over 30 days at 120 mg/kg, sc administered through peanut oil on day of infection; assay type: functional, organism-based; parameters: dose 120 mg/kg
Plasmodium gallinaceum [13] = assay: Antimalarial activity against sporozoite stage of Plasmodium gallinaceum infected in white leghorn cockerel assessed as survival over 30 days at 30 mg/kg, sc administered through peanut oil on day of infection; assay type: functional, organism-based; parameters: dose 30 mg/kg
Plasmodium berghei [14] = assay: Antimalarial activity against trophozoite stage of Plasmodium berghei infected in mouse assessed as increase in mean survival time at 160 mg/kg, sc administered 72 hrs post infection; assay type: functional; settings: route subcutaneous
Plasmodium gallinaceum [15] = assay: Antimalarial activity against sporozoite stage of Plasmodium gallinaceum infected in white leghorn cockerel assessed as survival over 30 days at 3.75 mg/kg, sc administered through peanut oil on day of infection; assay type: functional, organism-based; parameters: dose 3.75 mg/kg
Plasmodium gallinaceum [16] = assay: Antimalarial activity against sporozoite stage of Plasmodium gallinaceum infected in white leghorn cockerel assessed as survival over 30 days at 320 mg/kg, sc administered through peanut oil on day of infection; assay type: functional, organism-based; parameters: dose 320 mg/kg
Plasmodium gallinaceum [17] = assay: Antimalarial activity against sporozoite stage of Plasmodium gallinaceum infected in white leghorn cockerel assessed as survival over 30 days at 20 mg/kg, sc administered through peanut oil on day of infection; assay type: functional, organism-based; parameters: dose 20 mg/kg
Plasmodium gallinaceum [18] = assay: Antimalarial activity against sporozoite stage of Plasmodium gallinaceum infected in white leghorn cockerel assessed as survival over 30 days at 80 mg/kg, sc administered through peanut oil on day of infection; assay type: functional, organism-based; parameters: dose 80 mg/kg
Plasmodium gallinaceum [19] = assay: Antimalarial activity against sporozoite stage of Plasmodium gallinaceum infected in white leghorn cockerel assessed as increase in mean survival time at 480 mg/kg, sc administered through peanut oil on day of infection; assay type: functional; settings: route subcutaneous
Plasmodium gallinaceum [20] = assay: Antimalarial activity against sporozoite stage of Plasmodium gallinaceum infected in white leghorn cockerel assessed as increase in mean survival time at 120 mg/kg, sc administered through peanut oil on day of infection; assay type: functional; settings: route subcutaneous
Plasmodium gallinaceum [21] = assay: Antimalarial activity against sporozoite stage of Plasmodium gallinaceum infected in white leghorn cockerel assessed as increase in mean survival time at 30 mg/kg, sc administered through peanut oil on day of infection; assay type: functional; settings: route subcutaneous
Plasmodium gallinaceum [22] = assay: Antimalarial activity against sporozoite stage of Plasmodium gallinaceum infected in white leghorn cockerel assessed as survival over 30 days at 15 mg/kg, sc administered through peanut oil on day of infection; assay type: functional, organism-based; parameters: dose 15 mg/kg

| Compound | Activity (Plasmodium berghei [1]) | MIC (Staphylococcus aureus [2]) | MIC (Staphylococcus aureus [3]) | MIC (Enterococcus faecalis) | MIC (Escherichia coli) | MIC (Shigella sonnei) | further results |
| --- | --- | --- | --- | --- | --- | --- | --- |
| CN(Cc1c[n+]([O-])c2nc(N)nc(N)c2n1)c1ccc(Cl)c(Cl)c1 | inactive | – | – | – | – | – | – |
| CN(C)C=O.Nc1nc(N)c2nc(CNc3ccc(Cl)c(Cl)c3)cnc2n1 | inactive | < 0.25 µg/mL | < 0.25 µg/mL | < 0.25 µg/mL | > 25 µg/mL | > 25 µg/mL | – |
| Nc1nc(N)c2nc(CNc3ccc(Cl)c(Cl)c3)c[n+]([O-])c2n1 | inactive | – | – | – | – | – | – |
| CN(Cc1cnc2nc(N)nc(N)c2n1)c1cccc2ccccc12 | – | > 2.5 µg/mL | 1 µg/mL (≈ 3.02 µM) | < 0.25 µg/mL | > 25 µg/mL | > 25 µg/mL | Activity (Plasmodium cynomolgi [4]): inactive; Survival (Plasmodium berghei [5]): 5.4 days; Activity (Plasmodium cynomolgi [6]): inactive; Activity (Plasmodium berghei [7]): Active |
| Nc1nc(N)c2nc(CN(C=O)c3ccc(Cl)c(Cl)c3)cnc2n1 | inactive | 2 µg/mL (≈ 5.49 µM) | 1 µg/mL (≈ 2.75 µM) | < 0.25 µg/mL | > 25 µg/mL | > 25 µg/mL | – |
| COc1cc(N(C)Cc2c[n+]([O-])c3nc(N)nc(N)c3n2)cc(OC)c1OC | inactive | – | – | – | – | – | – |
| CCN(Cc1c[n+]([O-])c2nc(N)nc(N)c2n1)c1ccc(OC)cc1 | inactive | – | – | – | – | – | – |
| CN(Cc1cnc2nc(N)nc(N)c2n1)c1ccc(Cl)cc1 | inactive | 2 µg/mL (≈ 6.33 µM) | 1.5 µg/mL (≈ 4.75 µM) | < 0.25 µg/mL | > 25 µg/mL | > 25 µg/mL | – |
| Nc1nc(N)c2nc(CN3CCCc4ccccc43)cnc2n1 | – | – | – | – | – | – | Activity (Plasmodium gallinaceum [8]): Active; Survival (Plasmodium gallinaceum [9]): 2.3 days; Activity (Plasmodium gallinaceum [10]): Active; Survival (Plasmodium gallinaceum [11]): 1.3 days; Activity (Plasmodium gallinaceum [12]): Active; Activity (Plasmodium gallinaceum [13]): Active |
| CC(C)N(Cc1c[n+]([O-])c2nc(N)nc(N)c2n1)c1ccc(Cl)cc1 | inactive | – | – | – | – | – | – |
| CN(Cc1c[n+]([O-])c2nc(N)nc(N)c2n1)c1ccc(Cl)cc1 | inactive | – | – | – | – | – | – |
| COc1cc(N(C)Cc2cnc3nc(N)nc(N)c3n2)cc(OC)c1OC | – | < 0.25 µg/mL | < 0.25 µg/mL | < 0.25 µg/mL | > 25 µg/mL | > 25 µg/mL | Survival (Plasmodium berghei [14]): 8.5 days; Activity (Plasmodium berghei [7]): Active |
| CCCN(Cc1c[n+]([O-])c2nc(N)nc(N)c2n1)c1ccc(Cl)c(Cl)c1 | inactive | – | – | – | – | – | – |
| CC(C)N(Cc1c[n+]([O-])c2nc(N)nc(N)c2n1)c1ccc(Cl)c(Cl)c1 | inactive | – | – | – | – | – | – |
| CC(C)N(Cc1cnc2nc(N)nc(N)c2n1)c1ccc(Cl)c(Cl)c1 | inactive | < 0.25 µg/mL | < 0.25 µg/mL | < 0.25 µg/mL | > 25 µg/mL | > 25 µg/mL | – |
| CCN(Cc1c[n+]([O-])c2nc(N)nc(N)c2n1)c1ccc(Cl)cc1 | inactive | – | – | – | – | – | – |
| CN(Cc1cnc2nc(N)nc(N)c2n1)c1ccc(Cl)c(Cl)c1 | inactive | 1.5 µg/mL (≈ 4.28 µM) | < 0.25 µg/mL | < 0.25 µg/mL | > 25 µg/mL | > 25 µg/mL | – |
| CCOC(=O)c1ccc(N(C)Cc2cnc3nc(N)nc(N)c3n2)cc1 | inactive | – | – | – | – | – | Activity (Plasmodium gallinaceum [8]): Active; Activity (Plasmodium gallinaceum [10]): Active; Activity (Plasmodium gallinaceum [12]): Active |
| CN(Cc1c[n+]([O-])c2nc(N)nc(N)c2n1)c1cccc2ccccc12 | inactive | – | – | – | – | – | – |
| CCCN(Cc1cnc2nc(N)nc(N)c2n1)c1ccc(Cl)c(Cl)c1 | inactive | < 0.25 µg/mL | < 0.25 µg/mL | < 0.25 µg/mL | > 25 µg/mL | > 25 µg/mL | Activity (Plasmodium gallinaceum [8]): Active; Activity (Plasmodium gallinaceum [10]): Active; Activity (Plasmodium gallinaceum [15]): Active; Activity (Plasmodium gallinaceum [12]): Active; Activity (Plasmodium gallinaceum [13]): Active |
| CCN(Cc1cnc2nc(N)nc(N)c2n1)c1ccc(OC)cc1 | inactive | < 0.25 µg/mL | < 0.25 µg/mL | < 0.25 µg/mL | > 25 µg/mL | > 25 µg/mL | Activity (Plasmodium gallinaceum [16]): Active; Activity (Plasmodium gallinaceum [17]): Active; Activity (Plasmodium gallinaceum [18]): Active |
| CN(C)C=O.Nc1nc(N)c2nc(CN3CCCCC3c3ccccc3)cnc2n1 (configuration not stated) | – | – | – | – | – | – | Survival (Plasmodium gallinaceum [19]): 0.3 days; Survival (Plasmodium gallinaceum [20]): 0.2 days; Survival (Plasmodium gallinaceum [21]): 0.1 days |
| CC(C)N(Cc1cnc2nc(N)nc(N)c2n1)c1ccc(Cl)cc1.CN(C)C=O | inactive | 1.5 µg/mL | < 0.25 µg/mL | < 0.25 µg/mL | > 25 µg/mL | > 25 µg/mL | Activity (Plasmodium gallinaceum [8]): Active; Activity (Plasmodium gallinaceum [22]): Active; Activity (Plasmodium gallinaceum [10]): Active; Activity (Plasmodium gallinaceum [15]): Active; Activity (Plasmodium gallinaceum [12]): Active; Activity (Plasmodium gallinaceum [13]): Active |
| CCN(Cc1cnc2nc(N)nc(N)c2n1)c1ccc(Cl)cc1 | inactive | 1.5 µg/mL (≈ 4.55 µM) | < 0.25 µg/mL | < 0.25 µg/mL | > 25 µg/mL | > 25 µg/mL | – |

— ChEMBL document CHEMBL3272334, “Folate antagonists. 10. Synthesis and antimalarial effects of 6-[[(aryl and aralkyl)amino]methyl]-2,4-pteridinediamines and -pteridinediamine 8-oxides” (1978)
